Screens from PubChem BioAssay.
MT1-MMP act inh – MT1-MMP (human) activation inhibition; 0.061% of 360,000 active; P50281; GFP/RFP ratio change, % at 20 µM; HT1080 RFP-PRO-GFP cells, GFP/RFP ratio fluorescence, overnight; percent of plate control window, DMSO zero;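 active = GFP/RFP ratio change of at least 30% with cell ATP level not reduced by more than half and red fluorescence within 50% of control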
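Material: RFP-PRO-GFP reporter HT1080 cells. Dosing: single-point 20 µM compound, 1% DMSO. Controls: DMSO and RFP-L50D-GFP cell wells. Timing: cells overnight before dosing, compound overnight, 37 °C, 5% CO2. Measure: GFP/RFP fluorescence ratio.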
NR2E3 ag-1 – agonists of human NR2E3 nuclear receptor | Q9Y5X4 | CHO-S Gal4-NCOR/VP16-NR2E3 two-hybrid, luciferase | inhibition of corepressor binding, % at 3.98 µM | 0.35% of 360,000 active | AID 602229;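 active = inhibition above the mean of all tested compounds plus 3 SD, cut at about 70% in these data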;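 note: 0% = DMSO with NR2E3 transfected cells and 100% = cells lacking NR2E3 construct; higher means lower luciferase signal from less NR2E3 corepressor binding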
NR2E3 ag-2 – agonists of human nuclear receptor NR2E3; Q9Y5X4; inhibition of corepressor binding, % at 4.78 µM; 0.12% of 320,000 active; GST-NR2E3/biotin-RetCOR TR-FRET, 1536-well;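 active = percent inhibition above the cutoff of mean plus 3 SD of all tested compounds, set per screening campaign, cut at about 20% in these data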;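 note: 0% = DMSO wells and 100% = biotin wells as full block of FRET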
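Test system – NR2E3–RetCOR corepressor complex · Quantity – NR2E3 fusion 1.35 nM · Buffer or medium – Tris pH 7.5 · Incubation – Compound–protein incubation for 5 h at 4 °C · Technique – TR-FRET, Eu(K)-anti-GST donor, streptavidin-D2 acceptor, ex 340, em 617/671 nm · Evaluation – percent inhibition of 671/617 nm emission ratio versus biotin and DMSO controls · Plate – 1536-well format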
Rev-erbA mod – Rev-erb alpha (human) modulation; P20393; Rev-erbα–FITC-DNA binding, fluorescence polarization, 90 min; activity, % at 10 µM; 0.79% of 370,000 active; AID 1259318;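 active = activity above about 14%, limit read from the data; passing the limit was not always enough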;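 note: 0% = DMSO wells with 35 nM protein and 100% = DMSO wells with 750 nM protein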
Target sequence (P20393 whole entry, looked up): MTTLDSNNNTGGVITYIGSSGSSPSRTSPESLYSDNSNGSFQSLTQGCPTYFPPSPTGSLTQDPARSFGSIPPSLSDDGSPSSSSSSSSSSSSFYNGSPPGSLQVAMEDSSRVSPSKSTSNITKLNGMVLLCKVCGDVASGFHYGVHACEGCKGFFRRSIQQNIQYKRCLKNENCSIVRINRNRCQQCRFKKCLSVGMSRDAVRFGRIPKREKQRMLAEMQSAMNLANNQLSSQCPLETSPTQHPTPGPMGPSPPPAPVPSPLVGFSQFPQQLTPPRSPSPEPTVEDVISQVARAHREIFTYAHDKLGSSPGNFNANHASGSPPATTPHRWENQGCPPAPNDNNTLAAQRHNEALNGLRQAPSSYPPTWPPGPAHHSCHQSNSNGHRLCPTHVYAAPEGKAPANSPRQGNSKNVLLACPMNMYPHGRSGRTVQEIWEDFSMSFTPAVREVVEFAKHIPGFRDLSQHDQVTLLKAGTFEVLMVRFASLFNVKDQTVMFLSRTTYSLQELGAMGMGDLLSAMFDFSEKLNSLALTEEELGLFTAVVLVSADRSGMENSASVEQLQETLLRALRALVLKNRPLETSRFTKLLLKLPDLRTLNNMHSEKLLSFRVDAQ
PG9 Ab binder – PG9 antibody binding by small molecule. TR-FRET gp120-PG9 antibody binding. inhibition, % at 6.7 µM. 0.43% of 360,000 active. AID 624416; in the data active = inhibition above about 8.5%
SKN-1 block – C. elegans SKN-1 inhibition; AID 624304; inhibition, % at 21.8 µM; 0.49% of 360,000 active; C. elegans VP596 Pgst-4::GFP/RFP ratio, acrylamide-induced, 24 h;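 active = interference check ratio from 0.5 to 1.5 plus GFP to RFP signal ratio inhibition reaching or exceeding a fixed threshold, cut at about 30% in these data, passing the limit was not always enough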
PG9 bind confirm – confirmation of small molecules binding HIV-1 gp120 antibody PG9. inhibition, % at 6.7 µM. AID 651571. shares compounds with PG9 Ab binder. TR-FRET PG9 antibody binding, biochemical. 90% of 1,500 active; in the data active = inhibition above about 9%
PGV04 Ab binding – PGV04 control antibody binding, counter-screen. 95% of 1,500 active. shares compounds with PG9 Ab binder. inhibition, % at 6.7 µM. TR-FRET PGV04 antibody-gp120 binding, biochemical; in the data active = inhibition above about 9.5%
Rev-erbA confirm – Rev-erb alpha (human) modulation, hit confirmation. shares compounds with Rev-erbA mod. Rev-erb alpha FITC-DNA binding, fluorescence polarization, 90 min. activation, % at 25 µM. 61% of 3,000 active;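 active = activation at or above a set limit, or at least 3 SD above the negative control mean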;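 note: 0% = 35 nM protein with DMSO and 100% = 750 nM protein high control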
RORg counter – RORgamma DNA-binding activity, dose-response counter-screen; IC50, µM; purified RORgamma protein-FITC-DNA binding, fluorescence polarization; shares compounds with Rev-erbA mod; 8% of 910 active; AID 1259320;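 active = Compounds whose fitted half-maximal concentration for disrupting protein-DNA binding is below 10 micromolar; the record names Rev-erb in its text, so the target is in doubt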
* = called active by the depositor; i = inactive; . = no result given. A selection: hits, their analogues and other compounds. The true share with any hit is near 1.9%.

SMILES	MT1-MMP act inh	NR2E3 ag-1	NR2E3 ag-2	Rev-erbA mod	PG9 Ab binder	SKN-1 block	PG9 bind confirm	PGV04 Ab binding	Rev-erbA confirm	others
O=C(NCc1ccco1)C1CCCN(S(=O)(=O)c2ccccc2[N+](=O)[O-])C1 (stereo unspecified)	.	.	.	3.3	.	.	.	.	.
Brc1ccc2[nH]c3c(N4CCc5ccccc5C4)ncnc3c2c1	.	.	0.1	.	.	.	.	.	.
CN1[C@@H](Cc2ccccc2)COc2cc(F)ccc2S1(=O)=O	.	.	.	-4.6	.	.	.	.	.
O=C(c1cc2cc(Cl)ccc2[nH]1)N1CCN(c2ccccn2)CC1	-1.2	-12.1	-3.2	51.0*	26.8*	27.8	7.2	23.0*	41.4*	RORg counter=5.37*
COc1ccc(CCn2c(S)nc3ccccc3c2=O)cc1	2.2	-17.4	4.6	36.6*	23.9*	15.1	42.4*	50.1*	7.8
Cc1cc(OCC(=O)Nc2cccnc2)c2c(C)c(C)c(=O)oc2c1	2.1	-2.2	-57.3	19.1*	15.0*	1.1	14.0*	16.3*	-0.4
S=c1[nH]cc(-c2ccc(Cl)cc2)n1Cc1ccccc1	6.2	1.0	1.2	26.2*	16.4*	-2.2	16.6*	21.4*	12.8
O=C(COC(=O)c1sc2ccccc2c1Cl)Nc1ncc(Cl)cc1Cl	3.2	30.9	4.5	51.9*	20.5*	5.7	22.1*	44.8*	36.0*	RORg counter=>40
C#CCN1CC(COc2ccccc2)Oc2cccc(Oc3ccc(C(C)C)cc3)c2S1(=O)=O (stereo unspecified)	.	.	.	-3.9	0.7	.	.	.	.
COC(=O)[C@]12C[C@H](CC(=O)N3CCN(C(=O)C4CC4)CC3)C(=O)N(CCC3=CCCCC3)C1=C[C@H](COCc1ccccc1)O[C@@H]2C	.	.	.	-0.8	-0.1	.	.	.	.
O=C(O)c1ccc(N/N=C/c2ccc(C(F)(F)F)cc2)cc1	1.4	-20.2	-0.7	-2.1	0.0	1.3	.	.	.
COc1cccc(N(C)C(=O)[C@@H](C2CC2)[C@@H](O)c2ccc3ccccc3c2)c1	.	.	.	4.5	.	.	.	.	.
COc1ccc(NC(=O)COC(=O)c2cc(SC)ccc2Cl)c(OC)c1	2.2	-10.1	11.7	34.4*	18.2*	2.5	30.3*	44.8*	29.5*
COc1ccccc1N1C(=O)C2C(C(=O)c3ccccc3)=NN(c3ccc(Br)cc3)C2C1=O (stereo unspecified)	-65.6	-5.1	8.1	65.7*	13.0*	-10.5	17.4*	28.2*	20.5*
Cc1ccc(C=C2C=C(c3ccccc3)OC2=O)cc1	5.7	-103.1	.	-5.8	0.2	9.4	.	.	.
Cc1ccc2cc(C#N)c(SCC(=O)NNC(=O)Cc3ccccc3)nc2c1	-3.9	-0.4	.	52.3*	20.0*	-6.3	38.3*	41.3*	43.8*	RORg counter=>40
Cc1ccc2[nH]c3c(c2c1)CCCC3C(N)=O (stereo unspecified)	-7.8	41.1	1.4	0.9	-0.6	-5.3	.	.	.
COc1ccc(NC(=O)C(c2ccc(C(F)(F)F)cc2)n2c(=O)c(-c3cc4ccccc4[nH]3)nc3ccccc32)cc1 (stereo unspecified)	-10.6	.	.	-2.2	0.6	10.7	.	.	.
CCOC(=O)c1sc2nc3c(cc2c1N)C(=O)CC(C)(C)C3	-3.4	-5.7	-2.3	1.9	-1.6	5.4	.	.	.
CCOC(=O)c1cnc2cc(-c3ccc(Br)cc3)nn2c1C	-2.2	-35.1	2.3	17.9*	9.4*	-2.1	6.5	6.9	10.2
COc1cccc2c1[C@H](/C=C/c1ccccc1)[C@@H]([C@H](O)CO)OC2	.	.	.	1.6	.	.	.	.	.
Nc1c(S(=O)(=O)c2cccc(Cl)c2)c2nc3ccccc3nc2n1CCN1CCOCC1	-3.4	-2.8	0.4	32.3*	11.1*	-16.9	3.4	4.4	3.8
Cc1cc(-c2cccc(Br)c2)c(C#N)c(N)n1	-0.9	-19.5	19.2	21.3*	33.5*	11.5	37.9*	61.3*	6.8
COc1cc(OC)cc(-c2c(Sc3ccccc3)c3cc(-c4ccc5c(c4)OCCO5)ccc3n2C)c1	1.1	-30.7	.	22.8*	44.6*	4.3	55.3*	72.9*	21.5*
C=CCOC(=O)c1sc(NC(=O)c2ccc(OC)cc2)nc1C	2.9	-15.0	1.9	38.6*	18.1*	-9.4	22.0*	38.8*	24.9*
SMILES	MT1-MMP act inh	NR2E3 ag-1	NR2E3 ag-2	Rev-erbA mod	PG9 Ab binder	SKN-1 block	PG9 bind confirm	PGV04 Ab binding	Rev-erbA confirm	others
COC(=O)C1=C(C)N(Cc2ccccc2C(F)(F)F)C(=NCc2ccc3c(c2)OCO3)NC1c1ccccc1 (stereo unspecified)	.	.	.	1.0	0.1	.	.	.	.
CC(C)(C)n1ncc2c(=O)n(CC(=O)N3CCCC3)cnc21	1.3	-5.2	-0.4	0.7	-0.3	8.3	.	.	.
CCOCCCn1c(=S)[nH]c2cc(C(=O)NCCc3ccccc3)ccc2c1=O	1.7	-37.0	-0.3	42.7*	18.2*	-20.3	23.0*	53.4*	31.0*	RORg counter=i
O=c1[nH]c(SCc2ccccc2Cl)nc2[nH]ncc12	-1.4	-19.1	0.7	-0.5	-2.6	-10.0	.	.	.
CCOC(=O)c1c(SCC(=O)Nc2nccs2)nc(C)c(C)c1C	0.5	-137.8	.	-1.3	-0.4	12.9	.	.	.
CCOc1ccc(C(=O)Nc2nc(C)c(C(=O)OC)s2)cc1	3.8	-95.3	0.5	49.6*	11.9*	6.4	38.0*	71.1*	80.8*	RORg counter=i
COCCNc1nc2c(S(=O)(=O)c3cc(C)ccc3C)nnn2c2ccccc12	2.2	-6.7	3.6	45.4*	45.6*	-7.0	28.7*	55.3*	19.2*
Cc1ccc2[nH]c(=O)c(COC(=O)c3cccs3)cc2c1	1.6	-38.8	17.6	33.2*	17.8*	7.0	49.8*	66.2*	20.8*
CC(C)C(=O)Nc1cccc(C(=O)OCC(=O)c2ccc(Cl)cc2Cl)c1	1.3	-41.6	-1.3	18.9*	53.1*	31.5	40.3*	58.2*	9.4
O=C1CCc2cc(S(=O)(=O)Nc3ccc4c(c3)OCCO4)ccc2N1	.	.	.	0.9	.	.	.	.	.
CCOc1ccc(S(=O)(=O)Nc2nc3ccccc3nc2-n2ccc(=NC(=O)c3ccccc3C)cc2)cc1	-26.2	-1.5	-0.6	39.1*	40.2*	-12.4	32.3*	65.2*	59.3*	RORg counter=>40
CCOc1ccc(NC(=O)c2ccc(OC)cc2)cc1	2.2	-47.6	2.4	4.2	0.9	-0.1	.	.	.
CC(CC(=O)Nc1ccc2c(c1)c(=O)n(C)n2-c1ccc2ccccc2c1)C(F)(F)F (stereo unspecified)	6.5	-33.4	.	20.5*	24.2*	5.5	17.3*	24.3*	22.1*
